MT stabilizer: microtubule stabilizers in HeLa cells, primary screen, imaging, high-content imaging; HeLa tubulin immunostaining HCS, 24 h; share of cells brighter than vehicle mean+2SD; 200,000 compounds, 0.83% hits; % tubulin-high responders, % at 10 µM; AID 2205, 2009;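 active = plate Z-score above 3 for both tubulin-high and condensed-nucleus cell shares, with cell loss under 80%, at 10 µM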;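 note: anti alpha tubulin signal scored within the nucleus-defined area of each cell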
bCat nuc transl: modulators of beta-catenin nuclear translocation, primary screen, imaging, HeLa cells, immunofluorescence, high-content; 190,000 compounds, 0.3% hits; nuclear translocation activity, % at 5 µM; AID 1665, 2009;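 active = nuclear translocation activity above 50% at 5 µM, with a well cell count of 50 or more; inconclusive = wells under 50 cells across six images, flagged as toxic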;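 note: per-cell ratio of nuclear to cytoplasmic median beta-catenin stain intensity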
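Technique: fluorescence imaging of beta-catenin antibody stain plus DAPI / Material: human HeLa cell line / Incubation: compound treatment 24 h, 37°C, 5% CO2 / Read-out basis: % activation of per-cell nuclear versus cytoplasmic median beta-catenin signal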
WT yeast gro inh: growth inhibition of WT strain, primary screen, mitochondrial fusion inhibitor project, WT and mutant strains, chemical genetic | 190,000 compounds, 2.1% hits | inhibition, % at 10 µM | AID 1362, 2008 | mitochondrial fusion phenotypic screen; in the data active = inhibition above about 58%; tested in S. cerevisiae
KCC2 mod: KCC2 cotransporter modulators, thallium flux, primary screen, cell-based, HEK293 KCC2, FluoZin-2 fluorescence, MLSMR; KCC2 cells, thallium flux FluoZin-2 fluorescence; AID 1456, 2008; 190,000 compounds, 2.2% hits; B-score of Tl+ flux slope (higher = more flux/activation; lower = inhibition) at 10 µM;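 active = thallium flux slope and its plate-corrected score both differing from the plate sample mean at a set confidence after two filtering rounds, in either direction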;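 note: slope of fluorescence scaled to starting intensity during 10 to 20 s after thallium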
Target sequence (Q9H2X9 whole entry, looked up): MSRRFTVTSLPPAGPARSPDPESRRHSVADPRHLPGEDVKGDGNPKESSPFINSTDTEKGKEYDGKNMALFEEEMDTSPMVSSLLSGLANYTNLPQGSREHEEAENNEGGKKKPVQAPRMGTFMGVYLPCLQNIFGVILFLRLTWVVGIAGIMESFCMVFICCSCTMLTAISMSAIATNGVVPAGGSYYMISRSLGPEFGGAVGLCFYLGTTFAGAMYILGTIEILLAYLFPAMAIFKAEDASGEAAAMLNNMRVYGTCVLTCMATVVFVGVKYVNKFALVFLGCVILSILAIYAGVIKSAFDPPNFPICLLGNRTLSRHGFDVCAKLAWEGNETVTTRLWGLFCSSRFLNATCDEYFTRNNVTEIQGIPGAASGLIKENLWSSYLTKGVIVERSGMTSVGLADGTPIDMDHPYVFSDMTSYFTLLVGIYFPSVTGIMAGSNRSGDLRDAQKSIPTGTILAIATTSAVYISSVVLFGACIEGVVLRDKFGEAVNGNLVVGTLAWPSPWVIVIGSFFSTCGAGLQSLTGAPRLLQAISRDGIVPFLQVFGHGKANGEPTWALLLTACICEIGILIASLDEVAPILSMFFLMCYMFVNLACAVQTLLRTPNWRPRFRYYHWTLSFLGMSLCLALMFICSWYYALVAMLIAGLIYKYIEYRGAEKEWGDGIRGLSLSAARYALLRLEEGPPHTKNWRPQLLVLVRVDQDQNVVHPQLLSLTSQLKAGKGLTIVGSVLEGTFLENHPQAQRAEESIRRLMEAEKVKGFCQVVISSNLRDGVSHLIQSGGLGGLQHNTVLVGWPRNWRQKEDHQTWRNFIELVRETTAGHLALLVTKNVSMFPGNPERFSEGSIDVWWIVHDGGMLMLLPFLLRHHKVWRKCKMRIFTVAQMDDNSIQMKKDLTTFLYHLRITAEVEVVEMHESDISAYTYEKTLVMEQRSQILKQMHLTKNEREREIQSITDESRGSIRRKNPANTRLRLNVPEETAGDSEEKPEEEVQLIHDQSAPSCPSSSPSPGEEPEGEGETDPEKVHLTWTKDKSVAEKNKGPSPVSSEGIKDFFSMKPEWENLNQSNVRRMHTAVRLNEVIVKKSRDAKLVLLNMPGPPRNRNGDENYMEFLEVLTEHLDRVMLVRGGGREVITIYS
Pf gamet viab: late stage P. falciparum gametocyte viability inhibitors, primary screen, ATP luminescence, HTS; P. falciparum stage V gametocytes, 24 h; 150,000 compounds, 0.065% hits; AID 743093, 2013; inhibition, % at 10.9 µM;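 active = inhibition above the mean plus 3 SD of compounds within the control limits, set per campaign, cut at about 38% in these data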
Large screens that a line does not name were inactive; ! = repeats disagree. Shown are actives, neighbours in structure and some others; about 4% of the full set was active somewhere.

O=S(=O)(F)c1ccc2nc(-c3cccc(Sc4ccccc4)c3)cc(Cl)c2c1	none (no result: MT stabilizer, WT yeast gro inh)
Cc1cc(C(=O)N=Nc2c(O)n(C)c3ccccc23)c(C)o1	none (no result: Pf gamet viab)
CN1C2CCC1/C(=C/c1ccccn1)C(=O)/C2=C\c1ccccn1	bCat nuc transl inconclusive, WT yeast gro inh 81 (no result: KCC2 mod)
Cc1ccc(NP(=O)(Oc2ccccc2F)Oc2ccccc2F)cc1	none (no result: KCC2 mod)
Cc1cccc(N/N=C(\C(N)=O)C2=NC(C)(C)Cc3ccccc32)c1	none
CCCCCc1nc2ccccc2c(=O)n1-c1ccccc1[N+](=O)[O-]	none
CC1(C)OC(c2ccccc2)=C/C(=C/C=C2C(=O)NC(=S)NC2=O)O1	none (no result: Pf gamet viab)
O=C(CNC(=O)OCc1ccccc1)Nc1ccc(Br)cc1C(=O)c1ccccc1Cl	none
N=C(N)c1c(O)n(C2CCCCC2)c(=O)n(C2CCCCC2)c1=O	WT yeast gro inh 96
CCCCCc1nc2c(c(=O)c3ccccc3n2C)c(=O)n1C1CCCCCC1	WT yeast gro inh 97
CCc1ccc(NP(=O)(Oc2ccccc2F)Oc2ccccc2F)cc1	WT yeast gro inh 62
Cn1cccc1/C=C1/C(=O)NC(=O)N(Cc2ccc(F)cc2)C1=O	none (no result: MT stabilizer, WT yeast gro inh)
Cn1c(O)c(/C=N/N2CCOCC2)c(=O)[nH]c1=S	none (no result: MT stabilizer, WT yeast gro inh, Pf gamet viab)
Cc1c2ccncc2c(C)c2c1[nH]c1ccccc12	WT yeast gro inh 66 (no result: Pf gamet viab)
O=c1[nH]sc2cc(F)ccc12	WT yeast gro inh 73
CN(C(=O)CNC(=O)OCc1ccccc1)c1ccc(Br)cc1C(=O)c1ccccc1Cl	bCat nuc transl 67 (no result: Pf gamet viab)
c1ccc(-c2[nH]c(-c3ccccc3)[n+](CC3CO3)c2-c2ccccc2)cc1 (configuration not stated)	WT yeast gro inh 59
O=C1CN=C(c2ccccc2)c2ccccc2N1Cc1ccc(C(F)(F)F)cc1	none (no result: KCC2 mod, Pf gamet viab)
O=C1NC(=S)NC(=O)C1=Cc1cccc2cc3ccccc3cc12	bCat nuc transl 58 (no result: MT stabilizer, WT yeast gro inh, Pf gamet viab)
CN1CCC(N(C)c2nc(-c3ccc([N+](=O)[O-])cc3)nc3ccccc23)CC1	none (no result: KCC2 mod)
O=C1NC(=O)N(CCNc2ncc(C(F)(F)F)cc2Cl)C(=O)C1Cc1ccc(Cl)cc1 (configuration not stated)	none
Cc1cccc(-n2c(O)c(/C=C3/C(c4ccccc4)=Nc4ccccc43)c(=O)[nH]c2=O)c1	bCat nuc transl 52 (no result: MT stabilizer, WT yeast gro inh)
Cn1cccc1/C=C1/C(=O)NC(=S)N(Cc2ccc(F)cc2)C1=O	bCat nuc transl 54 (no result: MT stabilizer, WT yeast gro inh)
Cc1ccccc1-n1c(/C=C/c2ccccn2)nc2ccccc2c1=O	none (no result: MT stabilizer, WT yeast gro inh, KCC2 mod, Pf gamet viab)
CC(C)CN1CCN(Cc2ccc(C(F)(F)F)cc2)CC1CCO (configuration not stated)	none (no result: MT stabilizer, WT yeast gro inh)
Cc1cc2c(C(C)C)c(O)c(O)c(C=O)c2c(O)c1-c1c(C)cc2c(C(C)C)c(O)c(O)c(C=O)c2c1O	KCC2 mod -7.2! (no result: bCat nuc transl, Pf gamet viab)
CC(C)(O)[C@H]1O[C@H]2CC[C@@]3(C)[C@@](O)(CC[C@H]4Cc5c([nH]c6ccccc56)[C@@]43C)C2=CC1=O	WT yeast gro inh 74 (no result: Pf gamet viab)
N#CC(C#N)=C(N)c1cccnc1	none
COC(=O)C1=C(c2c(C)noc2C)C[C@@H]2CC[C@H]1N2C(=O)NC1CCCCC1	none (no result: MT stabilizer, bCat nuc transl, WT yeast gro inh, KCC2 mod)
Cn1cccc1/C=C1/C(=O)NC(=O)N(Cc2ccccc2)C1=O	bCat nuc transl 64
CC/C(=C\C=C\[C@@H]1C=C[C@@H]2CCC[C@H]2[C@@H]1C(=O)c1ccc[nH]1)[C@@H]1O[C@@H]([C@@H](C)C(=O)O)CC[C@@H]1C	WT yeast gro inh 81, KCC2 mod 3.4 (no result: Pf gamet viab)
O=C(CSC1c2ccccc2-c2ccccc21)N/N=C/c1ccccc1O	none (no result: bCat nuc transl, KCC2 mod)
CC(=O)c1ccc(OC(C)C)c(Cc2c(O)[nH]c(=S)[nH]c2=O)c1	none
COc1cccc(NP(=O)(Oc2ccccc2)Oc2ccccc2)c1	MT stabilizer 18
O=P(Nc1cccc(Cl)c1)(Oc1ccccc1)Oc1ccccc1	WT yeast gro inh 79
O=C1NC(=O)C(CCc2ccncc2)(CCc2ccccn2)C(=O)N1c1ccc(Br)cc1 (configuration not stated)	MT stabilizer 17
O=c1[nH]c(=S)n(C2CC2)c(O)c1/C=N/Nc1ccccc1	WT yeast gro inh 58 (no result: Pf gamet viab)
CCC(=NCCO)c1c(O)n(C2CCCCC2)c(=O)[nH]c1=O	none (no result: KCC2 mod, Pf gamet viab)
Cc1[nH]c2ccccc2c1C(=O)C(=O)N1CC2CC(C1)c1cccc(=O)n1C2 (configuration not stated)	none
Cc1ccc(N=C(/N=C(\N)N[N+](=O)[O-])Nc2ccc(C)cc2)cc1	none (no result: MT stabilizer, bCat nuc transl, WT yeast gro inh, KCC2 mod)
Cc1ccc(N2C(=O)NC(=O)C(CCc3ccccn3)(Cc3cccc(Cl)c3Cl)C2=O)cc1 (configuration not stated)	none
CC(/C=N/NC(=O)c1n[nH]c2c1CCC2)=C\c1ccccc1	bCat nuc transl 215
CCC(=NCc1ccc2c(c1)OCO2)c1c(O)n(C2CCCCC2)c(=O)[nH]c1=O	WT yeast gro inh 62
COc1ccc(NC(=O)c2cn(CCC#N)nc2-c2ccccc2)cc1	none (no result: MT stabilizer, bCat nuc transl, WT yeast gro inh, KCC2 mod)
S=C1CN=C(c2ccccc2Cl)c2cc(Cl)ccc2N1	KCC2 mod 5.8
Clc1ccc2c(c1)C(c1ccccc1Cl)=NCc1nnc(N3CCN(CCOc4ccccc4)CC3)n1-2	WT yeast gro inh 60 (no result: Pf gamet viab)
CN(CC1COc2ccccc2O1)c1nc(-c2cccnc2)nc2ccccc12 (configuration not stated)	WT yeast gro inh 80 (no result: bCat nuc transl, KCC2 mod)
CCN(CC)P(=O)(NC(=O)C(Cl)(Cl)Cl)N(CC)CC.[Cl-].[Cl-].[Cl-].[Nd+3]	none (no result: bCat nuc transl, KCC2 mod)
CN1/C(=C\C=C2C(=O)NC(=S)NC2=O)C(C)(C)c2ccccc21	KCC2 mod -4.6
Cn1cccc1/C=C1\C(=O)NC(=O)N(Cc2ccccc2)C1=O	bCat nuc transl 74 (no result: MT stabilizer, WT yeast gro inh, KCC2 mod)
Cc1nc2cc(-c3ccc(Cl)cc3)nn2c(C)c1CCC(=O)N1CCC2(CC1)OCCO2	none (no result: bCat nuc transl, WT yeast gro inh)
Nc1ccc2nonc2c1[N+](=O)[O-]	none
COc1ccc(-n2c(C)cc(C(=O)C[N+]34CCN(CC3)CC4)c2C)cc1	none
C=C[C@@H]1C[C@@]1(C)[C@@H](NP(=O)(c1ccccc1)c1ccccc1)c1ccccc1	none
C=CCN1C(=O)NC(=O)/C(=C/c2cccn2C)C1=O	none (no result: KCC2 mod, Pf gamet viab)
COc1cc2ccccc2cc1C(=O)Nc1ccc(Cc2ccncc2)cc1	MT stabilizer 50
Clc1ccc2c(c1)C(c1ccccc1Cl)=NCc1nnc(N3CCN(CCSc4ccccc4)CC3)n1-2	WT yeast gro inh 76 (no result: KCC2 mod)
CC1CCC(C(C)C)C(OC(=O)COC(=O)c2ccccc2N)C1 (configuration not stated)	WT yeast gro inh 60
Cc1oc(-c2ccccc2Cl)nc1CN1C(=O)CN=C(c2ccccc2)c2ccccc21	WT yeast gro inh 71 (no result: Pf gamet viab)
COCc1cc(OC(=O)N(C)C)nc(-c2ccccc2)n1	none (no result: MT stabilizer, WT yeast gro inh)
CCN(CC)CCCOC(=O)C(OC(C)C)(c1ccccc1)c1ccccc1	none (no result: Pf gamet viab)
COc1ccc2ccc(O)c(CN3CC=C(c4ccccc4)CC3)c2c1	WT yeast gro inh 61 (no result: Pf gamet viab)

Source: PubChem BioAssay
